These results are taken from ChEMBL document CHEMBL1144221, “Novel naphthoquinone and quinolinedione inhibitors of CDC25 phosphatase activity with antiproliferative properties” (Bioorg Med Chem, 2008).

The target in test [1] is T1, M-phase inducer phosphatase 2 (Homo sapiens, UniProt P30305).
T1 sequence (P30305 whole entry): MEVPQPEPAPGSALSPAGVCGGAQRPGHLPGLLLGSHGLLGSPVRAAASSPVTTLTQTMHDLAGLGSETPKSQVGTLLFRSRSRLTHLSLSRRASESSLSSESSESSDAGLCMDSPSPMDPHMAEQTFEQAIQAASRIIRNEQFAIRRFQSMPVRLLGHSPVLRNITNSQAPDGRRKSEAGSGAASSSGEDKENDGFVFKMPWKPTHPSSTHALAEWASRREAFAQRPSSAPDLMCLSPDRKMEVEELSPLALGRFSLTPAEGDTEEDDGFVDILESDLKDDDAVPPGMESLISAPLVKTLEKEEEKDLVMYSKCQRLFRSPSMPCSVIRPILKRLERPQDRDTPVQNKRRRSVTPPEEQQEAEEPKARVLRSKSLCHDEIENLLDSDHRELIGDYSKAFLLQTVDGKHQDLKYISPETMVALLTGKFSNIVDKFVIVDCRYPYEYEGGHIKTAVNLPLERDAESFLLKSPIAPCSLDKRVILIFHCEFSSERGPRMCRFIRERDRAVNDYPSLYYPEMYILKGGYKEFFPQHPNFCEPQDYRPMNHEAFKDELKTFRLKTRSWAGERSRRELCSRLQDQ
The test can be described thus: Inhibition of human recombinant CDC25B.

The subject of test [2] is HeLa. The test can be described thus: Cytotoxicity against human HeLa cells after 96 h by WST1 colorimetric assay. For orientation: Tetrazolium dyes change colour on reduction, which living cells bring about.
Test [3] has as its target T1, M-phase inducer phosphatase 2. The test can be described thus: Inhibition of human recombinant fused MBP-CDC25B3.
Test [4] has as its system HeLa. Nature of the test: Cell cycle arrest in asynchronous human HeLa cells assessed as accumulation at G2/M phase at 10 uM after 24 hrs by flow cytometry. It is filed as functional. The method, boiled down:
(§1)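 Asynchronous HeLa cells grown 24 h, then treated 24 h at 10 or 50 µM. Cells were trypsinized, fixed in cold ethanol and permeabilized with 0.25% Triton X-100. They were stained with anti-H3P/Alexa 488 antibody, treated with RNase and stained with propidium iodide (10 µg/mL). Flow cytometry gave the percentage of cells in G0/G1, S and G2/M. Three independent runs; DMSO served as negative control.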
On the technique in general: Flow cytometry measures light scatter and fluorescence of single cells or particles in a stream.

The subject of test [5] is HeLa. The test can be described thus: Cell cycle arrest in asynchronous human HeLa cells assessed as accumulation at G0/G1 phase at 10 uM after 24 hrs by flow cytometry. The class given is functional. The method, boiled down: as §1
The test system of test [6] is HeLa. Nature of the test: Cell cycle arrest in asynchronous human HeLa cells assessed as accumulation at S phase at 10 uM after 24 hrs by flow cytometry. It is filed as functional. The method, boiled down: as §1
For test [7], the system named is HeLa. The test can be described thus: Antiproliferative activity against human HeLa cells after 10 days by clonogenic assay. The class given is functional, cell-based. The note with it: 240 h. The method, boiled down: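 HeLa cells seeded at 100 cells/well, grown 24 h at 37 °C in 5% CO₂, then given medium with inhibitor at increasing concentrations (up to 100 µM) for 10 days. Colonies were fixed in 10% formaldehyde, stained with crystal violet and counted to get plating efficiency. IC50 was taken from the dose-response curve.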

As for `C[C@@]12CCCc3coc(c31)C(=O)c1cc3c(cc12)C(=O)C1=C(NCCS1(=O)=O)C3=O` [ADOCIAQUINONE B], the IC50 (commonly the midpoint of a concentration-inhibition curve) in test [1] turned out to be 0.07 µM.

As for `O=C(CSC1=C(SCC(=O)OCc2ccccc2)C(=O)c2ccccc2C1=O)OCc1ccccc1`, the IC50 in test [1] is 3.4 µM.

On to `O=C1C(Br)=C(Br)C(=O)c2ncccc21`, for which the values for the half-maximal inhibitory concentration (IC50) in test [2] and in test [3] were 21.5 µM and 5.3 µM, respectively.

`O=C1C(SCCO)=C(SCCO)C(=O)c2ccccc21`: the results for the IC50 in test [2] and in test [7] were 10.8 µM and 8.5 µM, respectively. Moreover, the Activity in test [4] was 19%; in test [5] it was 56%; in test [6], 25%.
